Test results reported in paper PMC8360131 (Angewandte Chemie (International Ed. in English), 2021).
Read-outs that look alike come from different tables or passages of the source. One block for each molecule: values may come before it. *1 amine or outer side, *2 acyl side, *3 side chain or, on linkers, in order; H or OH if unused. Where a SMILES comes first, the peptide text is derived from it. [ ]: non-standard residue; d: D form. The star is where a group is joined. X1 = CCC(=O)C[C@H](O)C[C@@H](C)C[C@H](N[*:1])C(=O)[*:2]; Hexenoyl(2E,4S-Me) = CC[C@H](C)/C=C/C(=O)*; Leu(3R-OH) = CC(C)[C@@H](O)[C@H](N)C(=O)O; NH((S)CH(Me)CH2NMe2) = C[C@@H](CN(C)C)N*; Pro(4S-Me) = C[C@@H]1CN[C@H](C(=O)O)C1; NH(1-CH2NMe2-cBu) = CN(C)CC1(N*)CCC1; Oxazole4CO(2-Me) = Cc1nc(C(=O)*)co1; hCha = N[C@@H](CCC1CCCCC1)C(=O)O; NMeL = CN[C@@H](CC(C)C)C(=O)O; Aib = CC(C)(N)C(=O)O; βAla = NCCC(=O)O

Columns and labels:
[1] = tested on: T. b. brucei bloodstream forms; test: MitoTracker fluorescence microscopy; type: cell-based; conditions: 24 h treatment; 4 and 5 at 40 nM final concentration
In short: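 Bloodstream-form T. b. brucei (NYsm strain) were exposed to test compound for 24 h, some at 40 nM final concentration. Cells were then incubated with the mitochondrial membrane potential-dependent dye MitoTracker, co-stained with DAPI and anti-ATOM40, and examined by fluorescence microscopy with DIC imaging. Untreated parasites were stained in parallel.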

[2] = tested on: T. b. brucei bloodstream forms; test: TMRE mitochondrial membrane potential assay; type: cell-based
In short: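 The mitochondrial membrane potential of bloodstream-form T. b. brucei (NYsm) was quantified with the potential-sensitive dye TMRE, before and after test compound treatment. TMRE fluorescence was expressed relative to control parasites. CCCP served as positive control.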

[3] = tested on: Leishmania donovani axenic amastigotes (strain MHOM/ET/67/L82); test: L. donovani axenic amastigotes resazurin assay; type: cell-based
[4] = tested on: Trypanosoma cruzi (Tulahuen strain C2C4); test: T. cruzi assay in L6 cells; type: cell-based; conditions: read-out: T. cruzi; intracellular
[5] = tested on: T. b. brucei 427 bloodstream forms; test: T. b. brucei bloodstream form resazurin IC50 assay; type: cell-based; conditions: read-out: activity on T. b. brucei; 72 h exposure
[6] = tested on: Leishmania donovani intracellular amastigotes; test: L. donovani intracellular amastigotes in macrophages; type: cell-based; conditions: read-out: L. donovani. Macrophage, mouse peritoneal macrophages
[7] = mice; cited from earlier work
[8] = tested on: Plasmodium falciparum; conditions: read-out: IC50 Plasmodium falciparum; cited from earlier work
[9] = tested on: Trypanosoma brucei; conditions: read-out: IC50 Trypanosoma brucei; cited from earlier work
[10] = tested on: T. brucei; conditions: cited from earlier work
[11] = tested on: T. brucei; conditions: cited from earlier work; remark: listed apart in the source
[12] = tested on: bacteria, fungi, and cancer cells; conditions: cited from earlier work
[13] = read-out: L. donovani. axenic amastigotes, range in parentheses

- IC50 [4]: > 2000 nM
Molecule: Cc1nc(C(=O)N2CCC[C@H]2C(=O)N[C@@H](CCC2CCCCC2)C(=O)N[C@@H](CC(C)C)C(=O)NC(C)(C)C(=O)N[C@@H](CC(C)C)C(=O)N(C)[C@@H](CC(C)C)C(=O)NC(C)(C)C(=O)NC(C)(C)C(=O)NCCC(=O)NC2(CN(C)C)CCC2)co1 [Compound 3] ({Oxazole4CO(2-Me)}-P[hCha]L[Aib]L[NMeL][Aib][Aib][βAla]-{NH(1-CH2NMe2-cBu)})
- MitoTracker mitochondrial staining [1]: no changes
- TMRE fluorescence relative to control parasites [2]: no changes
- IC50 [3, 13]: 9260 nM

Molecule: CCC(=O)C[C@H](O)C[C@@H](C)C[C@H](NC(=O)[C@@H]1C[C@H](C)CN1C(=O)/C=C/[C@@H](C)CC)C(=O)N[C@H](C(=O)NC(C)(C)C(=O)N[C@@H](CC(C)C)C(=O)N[C@@H](CC(C)C)C(=O)NC(C)(C)C(=O)NC(C)(C)C(=O)NCCC(=O)N[C@@H](C)CN(C)C)[C@H](O)C(C)C [leucinostatin A (1 a), leucinostatin A] ({Hexenoyl(2E,4S-Me)}-[Pro(4S-Me)][X1][Leu(3R-OH)][Aib]LL[Aib][Aib][βAla]-{NH((S)CH(Me)CH2NMe2)})
- IC50 [5]: 0.4 nM
- TMRE fluorescence relative to control parasites [2]: concentration‐dependent decrease
- IC50 [3, 13]: 1.05 nM
- IC50 [6]: 9.8 nM
- IC50 [4]: 23 nM
- ip LD50 [7]: 1.1 mg/kg
- IC50 [8]: 0.4 to 0.9 nM
- IC50 [9]: 2.8 nM

Molecule: CCCCCCCCCCCCCCCCOP(=O)([O-])OCC[N+](C)(C)C [miltefosine]
- IC50 ([3]; Leishmania donovani, read-out: L. donovani. axenic amastigotes [nM]): 483 nM

Molecule: leucinostatin B [leucinostatin B (1 b)]
- curative effect ([10]; 4×0.3 mg kg^−1 ip): curative effects
- curative effect ([10]; 4×1.0 mg kg^−1 ip): curative effects
- mean duration of survival compared to untreated mice ([11]; 4×0.3 mg kg^−1 ip): slightly increased
- mice cured ([11]; 4×0.3 mg kg^−1 ip): no mice were cured
- mice cured ([11]; 4×1.0 mg kg^−1 ip): one of 4 mice was cured
- mean duration of survival ([11]; 4×1.0 mg kg^−1 ip, untreated 11.3 days): 28 days

Molecule: leucinostatin Y
- activity compared with leucinostatin A [12]: far less active
